Laboratory results from ChEMBL document CHEMBL1155154, “Target gene sequencing to characterize the penicillin G susceptibility of Neisseria meningitidis” (2007).
≈ marks a conversion by molar mass, not a printed value.

Assays:
Assay type in all cases: functional
[1] = test system: Neisseria meningitidis; test: Antimicrobial activity against Neisseria meningitidis isolates harboring penA 34 allele encoding PBP2 mutant
Method in brief: (§1)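 Penicillin G MICs were determined for N. meningitidis isolates grouped by penA allele, with the PBP2 C-terminal region (amino acids 441 to 574) deduced from penA sequencing. Values are geometric mean MICs with lower and upper 95% confidence limits, calculated only for alleles represented by at least five isolates.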

[2] = test system: Neisseria meningitidis; test: Antimicrobial activity against Neisseria meningitidis isolates harboring penA 81 allele encoding PBP2 mutant; method in brief: as §1
[3] = test system: Neisseria meningitidis; test: Antimicrobial activity against Neisseria meningitidis isolates harboring penA 27 allele encoding PBP2 mutant; method in brief: as §1
[4] = test system: Neisseria meningitidis; test: Antimicrobial activity against Neisseria meningitidis isolates harboring penA 7 allele encoding PBP2 mutant; method in brief: as §1
[5] = test system: Neisseria meningitidis; test: Antimicrobial activity against Neisseria meningitidis isolates harboring penA 15 allele encoding PBP2 mutant; method in brief: as §1
[6] = test system: Neisseria meningitidis; test: Antimicrobial activity against Neisseria meningitidis isolates harboring penA 29 allele encoding PBP2 mutant; method in brief: as §1
[7] = test system: Neisseria meningitidis; test: Antimicrobial activity against Neisseria meningitidis isolates harboring penA 14 allele encoding PBP2 mutant; method in brief: as §1
[8] = test system: Neisseria meningitidis; test: Antimicrobial activity against Neisseria meningitidis isolates harboring penA 83 allele encoding PBP2 mutant; method in brief: as §1
[9] = test system: Neisseria meningitidis; test: Antimicrobial activity against Neisseria meningitidis isolates harboring penA 30 allele encoding PBP2 mutant; method in brief: as §1
[10] = test system: Neisseria meningitidis; test: Antimicrobial activity against Neisseria meningitidis isolates harboring penA 22 allele encoding PBP2 mutant; method in brief: as §1
[11] = test system: Neisseria meningitidis; test: Antimicrobial activity against Neisseria meningitidis isolates harboring penA 2 allele encoding PBP2 mutant; method in brief: as §1
[12] = test system: Neisseria meningitidis; test: Antimicrobial activity against Neisseria meningitidis isolates harboring penA 57 allele encoding PBP2 mutant; method in brief: as §1
[13] = test system: Neisseria meningitidis; test: Antimicrobial activity against Neisseria meningitidis isolates harboring penA 25 allele encoding PBP2 mutant; method in brief: as §1
[14] = test system: Neisseria meningitidis; test: Antimicrobial activity against Neisseria meningitidis isolates harboring penA 17 allele encoding PBP2 mutant; method in brief: as §1
[15] = test system: Neisseria meningitidis; test: Antimicrobial activity against Neisseria meningitidis isolates harboring penA 18 allele encoding PBP2 mutant; method in brief: as §1
[16] = test system: Neisseria meningitidis; test: Antimicrobial activity against Neisseria meningitidis isolates harboring penA 11 allele encoding PBP2 mutant; method in brief: as §1
[17] = test system: Neisseria meningitidis; test: Antimicrobial activity against Neisseria meningitidis isolates harboring penA 52 allele encoding PBP2 mutant; method in brief: as §1
[18] = test system: Neisseria meningitidis; test: Antimicrobial activity against Neisseria meningitidis isolates harboring penA 1 allele encoding PBP2 mutant; method in brief: as §1
[19] = test system: Neisseria meningitidis; test: Antimicrobial activity against Neisseria meningitidis isolates harboring penA 4 allele encoding PBP2 mutant; method in brief: as §1
[20] = test system: Neisseria meningitidis; test: Antimicrobial activity against Neisseria meningitidis isolates harboring penA 13 allele encoding PBP2 mutant; method in brief: as §1
[21] = test system: Neisseria meningitidis; test: Antimicrobial activity against Neisseria meningitidis isolates harboring penA 19 allele encoding PBP2 mutant; method in brief: as §1
[22] = test system: Neisseria meningitidis; test: Antimicrobial activity against Neisseria meningitidis isolates harboring penA 12 allele encoding PBP2 mutant; method in brief: as §1
[23] = test system: Neisseria meningitidis; test: Antimicrobial activity against Neisseria meningitidis isolates harboring penA 111 allele encoding PBP2 P551 mutant; method in brief: as §1
[24] = test system: Neisseria meningitidis; test: Antimicrobial activity against Neisseria meningitidis isolates harboring penA 33 allele encoding PBP2 mutant; method in brief: as §1
[25] = test system: Neisseria meningitidis; test: Antimicrobial activity against Neisseria meningitidis isolates harboring penA 23 allele encoding PBP2 mutant; method in brief: as §1
[26] = test system: Neisseria meningitidis; test: Antimicrobial activity against Neisseria meningitidis isolates harboring penA 16 allele encoding PBP2 mutant; method in brief: as §1
[27] = test system: Neisseria meningitidis; test: Antimicrobial activity against Neisseria meningitidis isolates harboring penA 3 allele encoding PBP2 mutant; method in brief: as §1
[28] = test system: Neisseria meningitidis; test: Antimicrobial activity against Neisseria meningitidis isolates harboring penA 20 allele encoding PBP2 mutant; method in brief: as §1
[29] = test system: Neisseria meningitidis; test: Antimicrobial activity against Neisseria meningitidis isolates harboring penA 42 allele encoding PBP2 mutant; method in brief: as §1
[30] = test system: Neisseria meningitidis; test: Antimicrobial activity against Neisseria meningitidis isolates harboring penA 5 allele encoding PBP2 mutant; method in brief: as §1
[31] = test system: Neisseria meningitidis; test: Antimicrobial activity against Neisseria meningitidis isolates harboring penA 9 allele encoding PBP2 mutant; method in brief: as §1

For `CC1(C)S[C@@H]2[C@H](NC(=O)Cc3ccccc3)C(=O)N2[C@H]1C(=O)O` [PENICILLIN G], which MIC [1] is on record?
The MIC was 0.032 µg/mL (≈ 0.0957 µM).

What about the MIC [2] of the same compound?
The MIC was 0.19 µg/mL (≈ 0.568 µM).

And the MIC [3]?
Its MIC is 0.032 µg/mL (≈ 0.0957 µM).

And the MIC [4]?
The MIC was 0.064 µg/mL (≈ 0.191 µM).

And the MIC [5]?
Its MIC is 0.094 µg/mL (≈ 0.281 µM).

What about the MIC [6] of the same compound?
The MIC was 0.094 µg/mL (≈ 0.281 µM).

And the MIC [7]?
Its MIC is 0.064 µg/mL (≈ 0.191 µM).

And the MIC [8]?
The MIC was 0.023 µg/mL (≈ 0.0688 µM).

And the MIC [9]?
Its MIC is 0.125 µg/mL (≈ 0.374 µM).

And the MIC [10]?
The MIC was 0.023 µg/mL (≈ 0.0688 µM).

What about the MIC [11] of the same compound?
Its MIC is 0.015 µg/mL (≈ 0.0449 µM).

What about the MIC [12] of the same compound?
Its MIC is 0.008 µg/mL (≈ 0.0239 µM).

And the MIC [13]?
Its MIC is 0.064 µg/mL (≈ 0.191 µM).

And the MIC [14]?
The MIC was 0.125 µg/mL (≈ 0.374 µM).

What about the MIC [15] of the same compound?
The MIC was 0.094 µg/mL (≈ 0.281 µM).

And the MIC [16]?
Its MIC is 0.094 µg/mL (≈ 0.281 µM).

What about the MIC [17] of the same compound?
Its MIC is 0.064 µg/mL (≈ 0.191 µM).

And the MIC [18]?
The MIC was 0.008 µg/mL (≈ 0.0239 µM).

What about the MIC [19] of the same compound?
Its MIC is 0.032 µg/mL (≈ 0.0957 µM).

What about the MIC [20] of the same compound?
Its MIC is 0.125 µg/mL (≈ 0.374 µM).

What about the MIC [21] of the same compound?
Its MIC is 0.064 µg/mL (≈ 0.191 µM).

And the MIC [22]?
Its MIC is 0.064 µg/mL (≈ 0.191 µM).

And the MIC [23]?
Its MIC is 0.094 µg/mL (≈ 0.281 µM).

What about the MIC [24] of the same compound?
Its MIC is 0.125 µg/mL (≈ 0.374 µM).

And the MIC [25]?
The MIC was 0.064 µg/mL (≈ 0.191 µM).

And the MIC [26]?
Its MIC is 0.047 µg/mL (≈ 0.141 µM).

And the MIC [27]?
The MIC was 0.004 µg/mL (≈ 0.012 µM).

And the MIC [28]?
Its MIC is 0.094 µg/mL (≈ 0.281 µM).

What about the MIC [29] of the same compound?
The MIC was 0.094 µg/mL (≈ 0.281 µM).

And the MIC [30]?
Its MIC is 0.015 µg/mL (≈ 0.0449 µM).

And the MIC [31]?
The MIC was 0.064 µg/mL (≈ 0.191 µM).
